Experiment [1] concerns the target T1, CREB-binding protein/Histone acetyltransferase p300 (Homo sapiens) (UniProt Q09472+Q92793). Put plainly: Inhibition of CREBBP/EP300 in human HCT-116 cells assessed as reduction in H3K18Ac at 10 uM for 6 hrs by Western blot analysis. Type of experiment: cell-based. Put shortly:
(§1)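 HCT116 human colorectal cancer cells were exposed to ligand at 10 μM for 6, 16 or 24 h. c-Myc, H3K18Ac and H3K27Ac levels were read by western blot, with acetylation marks expressed relative to the t = 0 level.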

Experiment [2] addresses T1, CREB-binding protein/Histone acetyltransferase p300 (Homo sapiens). Nature of the experiment: Inhibition of CREBBP/EP300 in human HCT-116 cells assessed as reduction in H3K18Ac at 10 uM for 24 hrs by Western blot analysis. Type of experiment: cell-based. Put shortly: as §1
Experiment [3] shares this target. Put plainly: Inhibition of CREBBP/EP300 in human HCT-116 cells assessed as reduction in H3K27Ac at 10 uM for 24 hrs by Western blot analysis. The experiment is classed as cell-based. Put shortly: as §1
For experiment [4] the target is unchanged. Put plainly: Inhibition of CREBBP/EP300 in human HCT-116 cells assessed as reduction in H3K27Ac at 10 uM for 6 hrs by Western blot analysis. Type of experiment: cell-based. Put shortly:
as §1

For experiment [5], the target named is Bromodomain-containing protein 4 (Homo sapiens, UniProt O60885). Nature of the experiment: Binding affinity to human BRD4 bromodomain 1 assessed as dissociation constant by ITC assay.
For experiment [6], the target named is T1, CREB-binding protein/Histone acetyltransferase p300 (Homo sapiens). Nature of the experiment: Inhibition of CREBBP/EP300 in human HCT-116 cells assessed as reduction in c-Myc protein expression at 10 uM for 6 hrs by Western blot analysis. Type of experiment: cell-based. A digest of the protocol: as §1

For 1 compound, inhibition and Kd results are on record in ChEMBL document CHEMBL5029150, “Controlling Intramolecular Interactions in the Design of Selective, High-Affinity Ligands for the CREBBP Bromodomain” (J Med Chem, 2021).

The source made the active and inactive calls. The rule behind the calls is not given here.

T1 sequence (Q09472 whole entry, looked up): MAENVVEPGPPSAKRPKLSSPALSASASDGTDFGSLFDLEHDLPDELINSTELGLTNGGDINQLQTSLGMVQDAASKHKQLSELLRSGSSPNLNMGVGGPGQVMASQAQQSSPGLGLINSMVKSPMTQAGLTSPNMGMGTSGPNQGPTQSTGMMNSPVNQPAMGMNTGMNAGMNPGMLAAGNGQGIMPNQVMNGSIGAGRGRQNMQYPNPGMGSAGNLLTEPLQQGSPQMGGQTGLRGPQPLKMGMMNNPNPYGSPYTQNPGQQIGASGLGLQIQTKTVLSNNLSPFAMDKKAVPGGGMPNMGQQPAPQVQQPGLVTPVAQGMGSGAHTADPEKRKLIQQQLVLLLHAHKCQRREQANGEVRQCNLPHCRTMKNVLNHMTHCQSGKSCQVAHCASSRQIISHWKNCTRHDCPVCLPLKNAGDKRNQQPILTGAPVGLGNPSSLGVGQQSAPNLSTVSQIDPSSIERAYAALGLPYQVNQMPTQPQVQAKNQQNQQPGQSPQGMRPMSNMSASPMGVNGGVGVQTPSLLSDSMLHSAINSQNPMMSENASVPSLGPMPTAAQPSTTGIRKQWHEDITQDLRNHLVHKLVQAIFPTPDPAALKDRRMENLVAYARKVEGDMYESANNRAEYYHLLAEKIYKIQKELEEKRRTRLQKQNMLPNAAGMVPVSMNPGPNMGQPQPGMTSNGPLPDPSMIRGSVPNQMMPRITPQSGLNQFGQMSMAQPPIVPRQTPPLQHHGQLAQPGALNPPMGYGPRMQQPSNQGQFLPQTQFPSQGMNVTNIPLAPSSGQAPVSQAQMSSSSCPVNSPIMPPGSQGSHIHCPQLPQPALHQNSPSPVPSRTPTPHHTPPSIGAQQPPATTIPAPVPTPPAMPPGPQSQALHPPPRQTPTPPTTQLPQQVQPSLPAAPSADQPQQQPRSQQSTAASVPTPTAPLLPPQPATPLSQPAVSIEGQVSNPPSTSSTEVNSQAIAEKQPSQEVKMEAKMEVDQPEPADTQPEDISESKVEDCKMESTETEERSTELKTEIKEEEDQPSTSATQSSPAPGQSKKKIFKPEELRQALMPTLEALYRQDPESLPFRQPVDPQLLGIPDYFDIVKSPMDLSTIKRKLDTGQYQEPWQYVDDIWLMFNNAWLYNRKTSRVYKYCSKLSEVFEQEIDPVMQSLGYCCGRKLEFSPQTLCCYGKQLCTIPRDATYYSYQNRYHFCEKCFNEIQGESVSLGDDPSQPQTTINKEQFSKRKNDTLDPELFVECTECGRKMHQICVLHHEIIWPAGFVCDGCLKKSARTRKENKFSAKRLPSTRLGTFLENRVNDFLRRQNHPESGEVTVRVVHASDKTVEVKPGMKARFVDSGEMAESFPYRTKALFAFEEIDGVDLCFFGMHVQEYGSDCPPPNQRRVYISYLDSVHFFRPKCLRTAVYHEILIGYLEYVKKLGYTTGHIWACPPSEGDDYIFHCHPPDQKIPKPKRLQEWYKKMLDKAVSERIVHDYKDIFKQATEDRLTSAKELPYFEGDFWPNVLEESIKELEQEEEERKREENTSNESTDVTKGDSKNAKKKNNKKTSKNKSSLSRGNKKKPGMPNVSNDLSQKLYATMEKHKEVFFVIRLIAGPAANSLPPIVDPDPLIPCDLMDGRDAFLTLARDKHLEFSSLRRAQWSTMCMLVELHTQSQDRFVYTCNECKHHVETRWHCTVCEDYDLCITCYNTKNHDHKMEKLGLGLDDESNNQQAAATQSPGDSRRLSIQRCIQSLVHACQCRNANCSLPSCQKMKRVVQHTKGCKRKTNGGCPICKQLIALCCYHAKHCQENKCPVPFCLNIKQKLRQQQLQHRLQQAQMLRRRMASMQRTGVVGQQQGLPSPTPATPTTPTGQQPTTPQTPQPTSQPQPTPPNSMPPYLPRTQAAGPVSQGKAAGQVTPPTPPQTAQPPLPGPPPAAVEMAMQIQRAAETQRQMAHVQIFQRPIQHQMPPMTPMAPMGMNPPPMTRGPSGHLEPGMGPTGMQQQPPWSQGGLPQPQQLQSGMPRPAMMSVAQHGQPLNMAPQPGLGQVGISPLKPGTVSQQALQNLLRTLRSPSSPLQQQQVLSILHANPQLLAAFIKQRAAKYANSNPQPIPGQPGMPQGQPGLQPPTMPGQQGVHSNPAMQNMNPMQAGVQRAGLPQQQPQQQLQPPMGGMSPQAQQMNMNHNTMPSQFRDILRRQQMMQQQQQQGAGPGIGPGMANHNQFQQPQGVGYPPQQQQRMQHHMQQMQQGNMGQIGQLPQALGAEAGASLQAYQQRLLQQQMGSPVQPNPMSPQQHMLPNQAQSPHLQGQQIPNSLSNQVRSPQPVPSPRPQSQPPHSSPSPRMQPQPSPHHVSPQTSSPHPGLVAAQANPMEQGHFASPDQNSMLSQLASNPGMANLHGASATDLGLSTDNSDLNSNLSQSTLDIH
T1 sequence (Q92793 whole entry, looked up): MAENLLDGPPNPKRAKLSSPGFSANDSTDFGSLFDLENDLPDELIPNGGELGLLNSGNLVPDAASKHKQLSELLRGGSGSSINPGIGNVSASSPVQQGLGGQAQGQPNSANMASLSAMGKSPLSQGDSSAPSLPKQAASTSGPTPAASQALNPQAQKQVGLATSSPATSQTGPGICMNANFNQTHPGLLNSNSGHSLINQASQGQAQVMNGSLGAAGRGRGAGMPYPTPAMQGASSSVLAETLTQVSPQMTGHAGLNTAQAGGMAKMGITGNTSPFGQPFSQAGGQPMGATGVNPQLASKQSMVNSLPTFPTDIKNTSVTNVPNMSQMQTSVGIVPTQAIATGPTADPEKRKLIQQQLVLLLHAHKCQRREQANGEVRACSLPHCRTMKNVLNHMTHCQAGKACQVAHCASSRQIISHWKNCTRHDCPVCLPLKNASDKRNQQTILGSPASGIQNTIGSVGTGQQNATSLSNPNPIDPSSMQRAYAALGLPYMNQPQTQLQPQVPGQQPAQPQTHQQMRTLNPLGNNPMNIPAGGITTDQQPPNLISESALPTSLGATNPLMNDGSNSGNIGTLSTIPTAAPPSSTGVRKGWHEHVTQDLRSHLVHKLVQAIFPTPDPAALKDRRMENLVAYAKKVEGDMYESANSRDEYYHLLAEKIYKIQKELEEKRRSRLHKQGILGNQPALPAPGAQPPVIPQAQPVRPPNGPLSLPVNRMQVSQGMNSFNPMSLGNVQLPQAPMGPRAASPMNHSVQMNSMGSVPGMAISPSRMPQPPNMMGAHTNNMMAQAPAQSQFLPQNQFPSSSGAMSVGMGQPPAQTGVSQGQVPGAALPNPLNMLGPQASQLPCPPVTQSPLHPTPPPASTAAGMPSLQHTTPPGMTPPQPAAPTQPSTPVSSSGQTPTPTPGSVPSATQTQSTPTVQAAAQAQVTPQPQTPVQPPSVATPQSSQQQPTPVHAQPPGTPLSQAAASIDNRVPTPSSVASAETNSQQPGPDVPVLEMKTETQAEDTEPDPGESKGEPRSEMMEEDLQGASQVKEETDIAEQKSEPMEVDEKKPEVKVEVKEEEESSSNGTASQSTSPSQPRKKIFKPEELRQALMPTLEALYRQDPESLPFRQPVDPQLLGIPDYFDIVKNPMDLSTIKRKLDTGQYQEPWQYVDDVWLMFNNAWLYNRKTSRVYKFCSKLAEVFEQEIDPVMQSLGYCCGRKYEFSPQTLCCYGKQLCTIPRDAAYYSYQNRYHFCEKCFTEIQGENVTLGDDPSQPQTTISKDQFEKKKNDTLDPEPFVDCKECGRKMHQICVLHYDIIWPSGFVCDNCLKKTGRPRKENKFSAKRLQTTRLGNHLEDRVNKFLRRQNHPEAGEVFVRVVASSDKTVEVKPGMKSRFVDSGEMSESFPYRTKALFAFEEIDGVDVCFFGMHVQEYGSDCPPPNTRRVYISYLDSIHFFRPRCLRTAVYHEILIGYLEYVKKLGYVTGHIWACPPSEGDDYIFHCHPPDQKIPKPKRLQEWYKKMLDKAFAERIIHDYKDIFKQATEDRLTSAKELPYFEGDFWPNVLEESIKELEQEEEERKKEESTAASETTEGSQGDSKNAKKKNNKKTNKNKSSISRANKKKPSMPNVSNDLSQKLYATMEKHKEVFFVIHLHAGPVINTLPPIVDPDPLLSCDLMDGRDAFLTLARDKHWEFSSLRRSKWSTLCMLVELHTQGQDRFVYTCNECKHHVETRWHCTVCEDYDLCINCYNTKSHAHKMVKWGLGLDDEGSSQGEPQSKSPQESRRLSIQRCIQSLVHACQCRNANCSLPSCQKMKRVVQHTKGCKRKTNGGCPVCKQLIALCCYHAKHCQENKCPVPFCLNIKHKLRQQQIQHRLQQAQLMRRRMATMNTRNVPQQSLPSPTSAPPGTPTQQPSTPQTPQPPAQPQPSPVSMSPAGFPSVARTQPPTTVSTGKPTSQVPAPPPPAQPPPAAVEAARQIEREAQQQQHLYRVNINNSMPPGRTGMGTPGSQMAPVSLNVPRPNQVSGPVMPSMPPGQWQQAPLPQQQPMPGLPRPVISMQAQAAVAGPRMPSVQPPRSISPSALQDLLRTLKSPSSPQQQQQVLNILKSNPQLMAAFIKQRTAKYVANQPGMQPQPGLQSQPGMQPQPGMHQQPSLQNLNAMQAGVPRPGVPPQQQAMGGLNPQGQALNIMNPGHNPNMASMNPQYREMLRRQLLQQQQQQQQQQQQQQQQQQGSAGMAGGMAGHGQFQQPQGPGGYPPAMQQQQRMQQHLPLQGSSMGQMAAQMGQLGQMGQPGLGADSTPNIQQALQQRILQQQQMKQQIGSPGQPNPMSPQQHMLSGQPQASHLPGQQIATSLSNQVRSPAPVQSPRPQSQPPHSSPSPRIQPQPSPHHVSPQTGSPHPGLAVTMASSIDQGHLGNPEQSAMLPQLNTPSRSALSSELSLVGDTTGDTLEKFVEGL

With `COc1ccc2c(c1)N(CCC/C=C/c1cccc3c1N[C@H](C)CC(=O)N3)CCC2`, the inhibition in experiment [1] worked out at 70%; in experiment [2], 30%; in experiment [3], 30%; in experiment [4], 70%. The Kd result in experiment [5] is “Not Active”. In addition, the inhibition entry in experiment [6] is “Active”.
